A selection: hits, their analogues and other compounds. The true share with any hit is near 2%.
CRFBP-R2 agonist: agonists of human CRF-binding protein/CRF-R2 receptor complex. HEK293 CRF-R2/CRF-BP, calcium dye fluorescence (FLIPR); percent of saturating CRF peptide response. hit rate 0.46% among 350,000. activation, % at 13.2 µM;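 active = activation of at least 50%, plus an integration ratio under a set limit after plate pattern correction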;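 note: plate controls were neutral control wells without compound for no effect and CRF at EC100 for full effect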
CRFBP-R2 block: antagonists of CRF-binding protein/CRF-R2 receptor complex; hit rate 0.59% among 350,000; inhibition, % at 11.8 µM; HEK293 CRF-R2/CRF-BP, CRF-induced calcium fluorescence;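 active = inhibition of the ligand-induced calcium signal above about 50% at the single tested concentration, limit read from the data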
TRPML3 agonist: human mucolipin-3 channel agonism | activation, % at 3 µM | hit rate 0.29% among 220,000 | HEK293 TRPML3-YFP, Fluo-8 calcium fluorescence; 100% = the carbachol control signal | Q8TDD5;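 active = activation above its plate's cutoff, the mean activation of the plate's test wells plus 3 SD, cut at about 12% in these data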;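 note: 0% = DMSO only wells and 100% = carbachol wells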
Target sequence (Q8TDD5 whole entry, looked up): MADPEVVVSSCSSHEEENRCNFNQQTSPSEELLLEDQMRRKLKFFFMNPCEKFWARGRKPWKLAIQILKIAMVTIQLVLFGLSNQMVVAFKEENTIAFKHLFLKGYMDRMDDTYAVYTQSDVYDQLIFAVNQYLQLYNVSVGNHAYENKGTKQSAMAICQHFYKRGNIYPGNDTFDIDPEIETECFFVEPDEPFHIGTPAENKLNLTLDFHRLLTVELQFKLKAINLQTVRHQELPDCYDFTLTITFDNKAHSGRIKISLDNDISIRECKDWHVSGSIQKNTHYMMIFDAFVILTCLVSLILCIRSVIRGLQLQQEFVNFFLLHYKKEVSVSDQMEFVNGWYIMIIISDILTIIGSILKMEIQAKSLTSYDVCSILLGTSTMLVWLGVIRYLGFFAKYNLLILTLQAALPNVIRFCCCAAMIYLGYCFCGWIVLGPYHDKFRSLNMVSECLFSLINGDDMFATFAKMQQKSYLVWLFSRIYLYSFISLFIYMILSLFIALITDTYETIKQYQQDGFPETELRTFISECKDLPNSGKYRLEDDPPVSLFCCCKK
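system = HEK293 cells stably carrying human TRPML3-YFP | doses = one concentration, 3 µM nominal, 0.3% DMSO | timing = dye loading 1 h 37 °C then 30 min ambient, 125 s read | detection = Fluo-8 calcium dye fluorescence, ex 470-495, em 515-575 nm | benchmarks = high control carbachol 87 µM, low control DMSO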
GPR7 antagonist: human neuropeptides B/W receptor 1 antagonism | AID 1861 | inhibition, % at 4.4 µM | GPR7-expressing cells, fluorescence antagonist assay | hit rate 1.1% among 290,000 | P48145; in the data active = inhibition above about 16%, passing the limit was not always enough;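 note: cells stimulated with the agonist NPW; 0% = agonist with vehicle and 100% = vehicle without agonist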
TRPN1 ag: agonists of zebrafish TRPN1 channel. AID 1424. HEK293 zebrafish TRPN1-YFP, Fluo-8 calcium fluorescence; 100% = response to 87 µM carbachol. hit rate 0.18% among 220,000. activation, % at 3 µM;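 active = activation above its plate's cutoff, the mean activation of test wells on that plate plus 3 SD, cut at about 19% in these data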;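 note: 0% = DMSO alone and 100% = 87 µM carbachol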
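Control set: carbachol 87 µM as high control, DMSO as low control; system: HEK293 stable line with zebrafish TRPN1-YFP; read-out: % activation versus carbachol response; detection: intracellular calcium fluorescence with Fluo-8; doses: single test compound dose, 3 µM nominal, 0.3% DMSO; schedule: dye 1 h 37 °C plus 30 min RT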
* hit, by the source's call; / = no result shown.

SMILES | CRFBP-R2 agonist | CRFBP-R2 block | TRPML3 agonist | GPR7 antagonist | TRPN1 ag
CCOc1ccc(C(=O)C(CN2CCOCC2)c2ccccc2)cc1 (configuration not stated) | -2 | -7 | 0 | 13 | -2
COc1ccc(CN(C(=O)c2nsc(Cl)c2Cl)C(C(=O)NC2CCCC2)c2ccc(OC)cc2)cc1 (configuration not stated) | 53* | -10 | -1 | 2 | -2
Cc1ccc(S(=O)(=O)N2C[C@@H]3[C@H]4CC[C@H](C4)[C@@H]3[C@@H](C)[C@@H]2c2ccn(Cc3ccccc3)c2)cc1 | 6 | -7 | / | / | /
Cc1cc(C(C#N)c2ccc(Cl)cc2)c(Cl)cc1NC(=O)c1cc(I)cc(I)c1O (configuration not stated) | 32 | 58* | / | / | /
O=C(Cn1nc(-c2ccccc2)ccc1=O)Nc1ccc(N2CCN(C(=O)c3ccccc3)CC2)cc1 | -1 | 7 | 0 | 20* | -1
Cc1noc(C)c1CCC(=O)Nc1c(C(C)C)cccc1C(C)C | 1 | 4 | / | / | /
Cc1cccc(CNC(=O)C2CCC(=O)N(CC3CCCCC3)C2)c1 (configuration not stated) | 0 | 2 | / | / | /
O=C(COC(=O)c1cccc(O)c1)Nc1ccc(S(=O)(=O)N2CCOCC2)cc1 | 0 | -2 | / | / | /
N=c1n(Cc2ccccc2)c2ccccc2n1CC(O)COc1ccccc1 (configuration not stated) | -1 | -47 | 0 | 15 | 1
C=CCOC(=O)C1=C[C@H](C(C)(C)C)[C@@H](CCCO)[C@H](OCC)O1 | 1 | 5 | / | / | /
Cc1ccc(CN(c2ccc(C(=O)Nc3ccc4c(c3)OCO4)cc2)S(C)(=O)=O)cc1 | 5 | -54 | 2 | 3 | 3
Cc1ccc(S(=O)(=O)N(C)C)cc1NC(=S)Nc1cccc2ccccc12 | -3 | -2 | / | 46* | /
C=CS(=O)(=O)c1ccc(Oc2ccc(S(=O)(=O)C=C)cc2)cc1 | 4 | 2 | 2 | 35* | 6
O=[N+]([O-])c1ccc(Nc2ccccc2)c2nonc12 | 13 | 43 | / | 4 | /
CC1=C(c2ccccc2)C(O)(c2ccccc2)C(C)C1=O (configuration not stated) | -4 | 59* | / | / | /
CN(C)c1ccc2c3c(cccc13)C(=O)N(c1ccccc1)C2=O | / | / | 1 | 5 | 4
COc1ccc(-c2csc(NC(=O)CN3C(=O)C4CC=CCC4C3=O)n2)cc1OC (configuration not stated) | 2 | 57* | / | -7 | /
CC(c1ccco1)N(C(=O)c1cc(Cl)cc(Cl)c1)c1ccccn1 (configuration not stated) | 2 | -1 | / | -15 | /
COc1ccc(-c2c[n+](CC(=O)c3ccccc3)c3n2CCCCC3)cc1 | 0 | -4 | 1 | -4 | 1
Cc1c(C(=O)NCc2cccnc2)oc2ccccc12 | -1 | 62* | 0 | 0 | 2
CCCC(=O)Nc1ccc(Br)c(Cl)c1 | -1 | -5 | 1 | -7 | -1
CCC(C)c1ccc(C(C)NC(=S)NCc2ccc(F)cc2)cc1 (configuration not stated) | 16 | -17 | / | -10 | /
Cc1c(N/N=C(\C#N)C(=O)c2ccc(Cl)cc2)c(=O)n(-c2ccccc2)n1C | 0 | 7 | 3 | -3 | 4
O=C1c2cccc3c([N+](=O)[O-])ccc(c23)C(=O)N1Cc1cccnc1 | 12 | 42 | 0 | 24* | 0
Cc1cccc(N2C(N)=NC(N)=NC23CCCCC3)c1 | 3 | 52* | 1 | -5 | 0
SMILES | CRFBP-R2 agonist | CRFBP-R2 block | TRPML3 agonist | GPR7 antagonist | TRPN1 ag
CCCCn1c(N)c(N(CC(C)C)C(=O)c2cccc(OCc3ccccc3)c2)c(=O)[nH]c1=O | 2 | -8 | / | / | /
O=S(=O)(NC1CCCCC1N1CCN(c2ccc(F)cc2)CC1)c1ccc(Cl)cc1 (configuration not stated) | 105* | -79 | / | -12 | /
Cc1cc(NC(=O)CCC(=O)N(CCC(C)C)C(C(=O)NCC2CCCO2)c2ccccc2C)no1 (configuration not stated) | 0 | -1 | / | 0 | /
CN(NC(=O)Nc1ccc(Cl)cc1)c1c(Cl)c(Cl)nn1C | 1 | -29 | 0 | 6 | -1
Cc1noc(C)c1NC(=O)N(C)C[C@@H]1Oc2ncc(Br)cc2C(=O)N([C@@H](C)CO)C[C@@H]1C | 0 | -6 | / | / | /
CCOC(=O)N1CCN(Cc2nc3c(c(=O)n(C)c(=O)n3C)n2CCC(C)C)CC1 | -5 | 129* | 0 | -13 | 1
COc1ccc(N(C(=O)c2ccco2)C(C(=O)NC2CCCC2)c2ccc(OC)c(OC)c2)cc1 (configuration not stated) | 1 | -2 | / | -3 | /
C=CCn1c(=O)[nH]c2nc3cc(N=CN(C)C)c(C)cc3nc2c1=O | 144* | -76 | 9 | -3 | 27*
N#C/C(=C/c1ccc(N2CCOCC2)o1)C(=O)NC1CCCCC1 | 50* | -37 | 4 | 1 | 6
CC(C)=CCOc1ccc2c(C)c(CC(=O)N3C[C@H]4C[C@@H](C3)c3cccc(=O)n3C4)c(=O)oc2c1C | -6 | -3 | / | -8 | /
COc1ccc(S(=O)(=O)N2CCN(C(=O)CCCN3C(=O)NC4(CCCC4)C3=O)CC2)cc1 | -1 | 55* | / | / | /
Nc1c(C(=O)Nc2nccs2)sc2nc(-c3cccs3)cc(C(F)(F)F)c12 | 68* | -43 | 5 | -1 | 6
COCCn1nnnc1C(c1ccccc1)N1CCN(c2ccccc2)CC1 (configuration not stated) | -2 | 52* | 1 | -1 | -1
COc1ccccc1/C=C/C(=O)N1CCOCC1 | -5 | 85* | 0 | -14 | 0
CCc1cccc(CC)c1NC(=O)Cn1c(-c2ccccc2Cl)nc2ccccc21 | 1 | -12 | 0 | 18* | 0
COc1ccc(OC)c(-c2c3cc(O)c(=O)cc-3oc3cc(O)c(O)cc23)c1 | 145* | -71 | 3 | -8 | 7
O=C(Nc1ccccc1)N1CCN(Cc2ccc(Cl)cc2)CC1 | -1 | -8 | 1 | 7 | 1
Cc1cc(OC(F)F)ccc1NC(=O)Nc1ccc([N+](=O)[O-])cc1 | 41 | 8 | 9 | 41* | 16
CC(=O)c1ccc(S(=O)(=O)N2CCN(C(=O)CCC3CCCC3)CC2)cc1 | 1 | 4 | / | / | /
CCC(=O)N(CCC(c1ccco1)c1ccccc1OC)Cc1cccs1 (configuration not stated) | 1 | 29 | -1 | 19* | -2
Cc1cccn2c(/C=N/OCc3cccc(F)c3)c(-c3ccc(Cl)cc3)nc12 | -3 | 95* | 0 | -7 | 1
O=C(COC(=O)c1ccccc1C(=O)N1CCN(c2ccccc2)CC1)Nc1ccccc1 | -1 | -13 | 1 | -3 | 2
O/N=C/c1ccccc1OCc1ccccc1Cl | -2 | 6 | 0 | 3 | -2
NC(=S)N/N=C/c1ccc(-c2ccc(SC(F)F)cc2)o1 | 0 | 58* | 0 | -7 | -1
COc1ccc(S(=O)(=O)N(c2onc(C)c2Cl)S(=O)(=O)c2ccc(OC)cc2)cc1 | -2 | 51* | 0 | -5 | 0
O=C(COc1cc(Cl)ccc1Cl)N1CCNC1=O | -1 | 51* | / | / | /
COc1cc2c(cc1NC(=O)COC(=O)CNC(=O)c1ccccc1)oc1ccccc12 | 1 | 76* | 0 | -9 | 0

Screening results: PubChem, several laboratories
